For experiment [1], the system named is MCF7. Briefly: Cytotoxicity against human MCF7 cells assessed as reduction in cell viability after 48 hrs by SRB assay. The settings on record: MCF7, 48 h. The format is functional, cell-based. Summed up:
(§1)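 Cells seeded and allowed to attach 24 h, then exposed to compound at […] for 48 h at 37 °C, 5% CO2. Fixed, stained with sulforhodamine B, bound dye released in Tris EDTA and read on ELISA reader. IC50 taken from survival curve (surviving fraction vs concentration); mean of four independent experiments.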

Experiment [2] concerns MCF7. Briefly: Inhibition of VEGFR2 protein expression in human MCF7 cells at cytotoxic IC50 after 24 hrs by ELISA relative to untreated control. The class given is functional. Summed up: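 MCF-7 cells treated with compound in DMSO for 24 h at 37 °C, humidified 5% CO2. Cells were harvested and homogenised in saline. VEGFR-2 in homogenate was measured by double-antibody sandwich ELISA (monoclonal capture, biotinylated goat polyclonal detection, avidin-biotin-peroxidase, TMB, OD 451 nm). Levels (ng/ml) came from a standard curve as duplicate determinations, and % change was taken versus untreated cells.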
A general note: An ELISA detects its analyte on a solid surface through an enzyme-linked reagent.

Experiment [3] has as its system HepG2. The experiment in a line: Cytotoxicity against human HepG2 cells assessed as reduction in cell viability after 48 hrs by SRB assay. The settings on record: HepG2, 48 h. The class given is functional, cell-based. Put shortly:
as §1
A general note: The SRB assay estimates cell density from bound dye.

Experiment [4] concerns the target Vascular endothelial growth factor receptor 2 (Homo sapiens, UniProt P35968). Briefly: Inhibition of human VEGFR2 using TMB substrate by ELISA.

Chain of Vascular endothelial growth factor receptor 2 (P35968 whole entry): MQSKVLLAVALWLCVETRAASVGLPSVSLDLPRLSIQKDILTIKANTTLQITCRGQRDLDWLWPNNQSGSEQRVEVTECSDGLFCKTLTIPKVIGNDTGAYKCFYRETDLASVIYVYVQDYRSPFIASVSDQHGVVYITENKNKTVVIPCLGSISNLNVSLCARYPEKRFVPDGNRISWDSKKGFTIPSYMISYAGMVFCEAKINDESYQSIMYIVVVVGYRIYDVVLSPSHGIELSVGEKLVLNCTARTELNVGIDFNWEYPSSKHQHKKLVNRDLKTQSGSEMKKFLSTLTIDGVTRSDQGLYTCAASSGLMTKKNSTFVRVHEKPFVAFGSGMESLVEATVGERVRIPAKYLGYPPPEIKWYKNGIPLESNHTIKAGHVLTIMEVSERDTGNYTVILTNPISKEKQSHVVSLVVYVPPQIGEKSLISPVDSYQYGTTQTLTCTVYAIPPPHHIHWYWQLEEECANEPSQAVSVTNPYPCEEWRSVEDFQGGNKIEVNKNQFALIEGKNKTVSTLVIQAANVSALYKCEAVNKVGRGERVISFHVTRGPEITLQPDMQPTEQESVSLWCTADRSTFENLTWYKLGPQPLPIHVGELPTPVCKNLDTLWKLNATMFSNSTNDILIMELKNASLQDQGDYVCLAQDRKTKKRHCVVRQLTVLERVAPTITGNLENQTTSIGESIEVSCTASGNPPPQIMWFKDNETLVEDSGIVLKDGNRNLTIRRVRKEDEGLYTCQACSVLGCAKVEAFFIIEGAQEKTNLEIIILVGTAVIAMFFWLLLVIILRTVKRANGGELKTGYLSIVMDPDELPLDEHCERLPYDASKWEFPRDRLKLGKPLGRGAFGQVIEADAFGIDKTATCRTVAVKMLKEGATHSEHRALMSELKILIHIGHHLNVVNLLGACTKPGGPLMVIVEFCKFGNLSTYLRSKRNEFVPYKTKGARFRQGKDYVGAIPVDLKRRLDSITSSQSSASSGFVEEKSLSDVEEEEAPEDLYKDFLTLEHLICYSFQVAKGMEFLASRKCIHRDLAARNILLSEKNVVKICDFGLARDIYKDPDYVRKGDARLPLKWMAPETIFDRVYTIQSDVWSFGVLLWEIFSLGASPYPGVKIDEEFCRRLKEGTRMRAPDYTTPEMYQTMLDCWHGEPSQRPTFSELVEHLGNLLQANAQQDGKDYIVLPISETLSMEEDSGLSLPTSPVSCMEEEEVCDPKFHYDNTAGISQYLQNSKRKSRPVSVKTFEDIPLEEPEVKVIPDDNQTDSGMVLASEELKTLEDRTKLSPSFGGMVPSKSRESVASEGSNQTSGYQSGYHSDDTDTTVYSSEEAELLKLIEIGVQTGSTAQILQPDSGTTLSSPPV

Usually IC50 stands for the concentration at which inhibition is half-maximal. Turning to `Cc1ccc(-c2nc3ccccc3[nH]2)o1`, in experiment [1], the half-maximal inhibitory concentration (IC50) amounted to 55.6 µM. For the same compound, the “inhibition (INH)” value in experiment [2] came to 39%.

Regarding `CCOC(=O)Cn1c(-c2ccco2)nc2ccccc21`, the figures for the IC50 in experiment [1] and in experiment [3] were 57.3 µM and more than 185 µM, respectively. Also, the “inhibition (INH)” value in experiment [2] came to 57%.

Take `CCOC(=O)Cn1c(-c2ccc(C)o2)nc2ccccc21`: the IC50 in experiment [1] was 63.5 µM; in experiment [3], more than 176 µM. The “inhibition (INH)” value in experiment [2] is recorded as 25%.

Turning to `NNC(=O)Cn1c(-c2ccco2)nc2ccccc21`, the IC50 in experiment [3] was more than 195 µM. Besides, the “inhibition (INH)” value in experiment [2] was determined as 19%.

With `Cc1ccc(-c2nc3ccccc3n2CC(=O)NN)o1`, the IC50 in experiment [1] was 68.3 µM; in experiment [3] it was more than 185 µM. The “inhibition (INH)” value in experiment [2] is recorded as 24%.

Turning to `Cc1ccc(-c2nc3ccccc3n2Cc2nnco2)o1`, the IC50 in experiment [1] is more than 177 µM; in experiment [3] it was 132 µM.

For the compound `O=C1CS/C(=C/n2c(-c3ccco3)nc3ccccc32)N1`, the concentration for half-maximal inhibition (IC50) in experiment [1] was found to be 29.1 µM; in experiment [3] it was 31.1 µM. The “inhibition (INH)” value in experiment [2] is given as 86%.

`Cc1ccc(-c2nc3ccccc3n2C(=O)n2c(-c3ccc(C)o3)nc3ccccc32)o1`: the IC50 in experiment [1] was 58.3 µM; in experiment [3] it was more than 118 µM. In experiment [2], the “inhibition (INH)” value worked out at 9%.

Regarding `N#CCn1c(-c2ccco2)nc2ccccc21`, the IC50 in experiment [1] and in experiment [3] was 88.1 µM throughout. For the same compound, the “inhibition (INH)” value in experiment [2] was determined as 39%.

For `N#C/C(=C1/SCC(=O)N1c1ccccc1)n1c(-c2ccco2)nc2ccccc21`, the IC50 turned out to be 55.9 µM in experiment [1] and 39.6 µM in experiment [3]. Further, the “inhibition (INH)” value in experiment [2] stood at 55%.

Take `SC1=NNCC(n2c(-c3ccco3)nc3ccccc32)=N1`: the values for the IC50 in experiment [1] and in experiment [3] were 60.5 µM and 62.1 µM, respectively. For the same compound, in experiment [2], the “inhibition (INH)” value was determined as 40%.

Turning to `O=C(CCl)n1c(-c2ccco2)nc2ccccc21`, the IC50 in experiment [1] and in experiment [3] was 60.9 µM throughout. In experiment [2], the “inhibition (INH)” value worked out at 40%.

For `O=C(Cn1c(-c2ccco2)nc2ccccc21)N/N=C/c1ccccc1Cl`, the half-inhibitory concentration (IC50) turned out to be 26.1 µM in experiment [1], 25.9 µM in experiment [3] and 0.64 µM in experiment [4]. Besides, the “inhibition (INH)” value in experiment [2] worked out at 94%.

With `O=C(O)Cn1c(-c2ccco2)nc2ccccc21`, the IC50 in experiment [1] was 63.1 µM; in experiment [3], 149 µM. In experiment [2], the “inhibition (INH)” value is given as 61%.

As to `CCOC(=O)CSc1nnc(Cn2c(-c3ccco3)nc3ccccc32)s1`, the IC50 in experiment [1] amounted to 28.5 µM; in experiment [3], 62.1 µM. Moreover, in experiment [2], the “inhibition (INH)” value is reported as 92%.

Consider `ClC(Cl)(Cl)c1nnc(Cn2c(-c3ccco3)nc3ccccc32)o1`, for which the IC50 in experiment [1] is more than 131 µM; in experiment [3], 85.6 µM.

`COC(=O)Cn1c(-c2ccc(C)o2)nc2ccccc21`: the figures for the IC50 in experiment [1] and in experiment [3] were 87 µM and more than 185 µM, respectively. Further, the “inhibition (INH)” value in experiment [2] worked out at 38%.

Consider `NC(=O)Cn1c(-c2ccco2)nc2ccccc21`, for which the IC50 amounted to 118 µM in experiment [1] and 157 µM in experiment [3]. Also, the “inhibition (INH)” value in experiment [2] turned out to be 13%.

As to `NC(=O)/C(=C\c1ccccc1Cl)n1c(-c2ccco2)nc2ccccc21`, the figures for the IC50 in experiment [1] and in experiment [3] were 40 µM and 44.8 µM, respectively. The “inhibition (INH)” value in experiment [2] was found to be 57%.

As to `N=C(Cn1c(-c2ccco2)nc2ccccc21)NN`, the IC50 in experiment [1] stood at 53.1 µM; in experiment [3], 74.5 µM. Besides, in experiment [2], the “inhibition (INH)” value was 27%.

`Cc1ccc(-c2nc3ccccc3n2C(=O)C(=O)n2c(-c3ccc(C)o3)nc3ccccc32)o1`: the values for the IC50 in experiment [1] and in experiment [3] were 65.6 µM and more than 111 µM, respectively. The “inhibition (INH)” value in experiment [2] is recorded as 17%.

In the case of `c1ccc2[nH]c(-c3ccc(CN4CCOCC4)o3)nc2c1`, the IC50 amounted to 55.5 µM in experiment [1] and 128 µM in experiment [3]. Moreover, the “inhibition (INH)” value in experiment [2] is recorded as 58%.

`Cc1ccc(-c2nc3ccccc3n2CC(=O)N/N=C/c2ccccc2Cl)o1`: the half-maximal inhibitory concentration (IC50) came to 21.2 µM in experiment [1], 22.6 µM in experiment [3] and 1.26 µM in experiment [4]. Also, in experiment [2], the “inhibition (INH)” value came to 96%.

Regarding `NNC(=O)CSc1nnc(Cn2c(-c3ccco3)nc3ccccc32)s1`, the IC50 in experiment [1] came to 21.4 µM; in experiment [3], 26.9 µM; in experiment [4], 1.41 µM. Moreover, the “inhibition (INH)” value in experiment [2] is 96%.

Regarding `N=C1N=C(n2c(-c3ccco3)nc3ccccc32)CN1`, the IC50 in experiment [1] is 93 µM; in experiment [3], 63.5 µM. Further, the “inhibition (INH)” value in experiment [2] was 22%.

As for `COC(=O)Cn1c(-c2ccco2)nc2ccccc21`, the figures for the IC50 in experiment [1] and in experiment [3] were 80.6 µM and 67.3 µM, respectively. For the same compound, in experiment [2], the “inhibition (INH)” value was determined as 61%.

For `Cc1ccc(-c2nc3ccccc3n2CC(=O)O)o1`, the IC50 in experiment [1] is 139 µM; in experiment [3] it was more than 195 µM. Moreover, the “inhibition (INH)” value in experiment [2] is recorded as 20%.

In the case of `NC(=O)/C(=C\c1ccccc1)n1c(-c2ccco2)nc2ccccc21`, the results for the IC50 in experiment [1] and in experiment [3] were 38.6 µM and 63 µM, respectively. The “inhibition (INH)” value in experiment [2] was determined as 80%.

On to `S=c1[nH]nc(Cn2c(-c3ccco3)nc3ccccc32)s1`, for which the IC50 in experiment [1] is 52.6 µM; in experiment [3], 47.6 µM. The “inhibition (INH)” value in experiment [2] is given as 14%.

Consider `c1coc(-c2nc3ccccc3[nH]2)c1` [FUBERIDAZOLE], for which the IC50 came to 106 µM in experiment [1] and 103 µM in experiment [3]. Further, the “inhibition (INH)” value in experiment [2] is 43%.

Consider `CNC(=O)c1cc(Oc2ccc(NC(=O)Nc3ccc(Cl)c(C(F)(F)F)c3)cc2)ccn1` [SORAFENIB], for which, in experiment [1], the IC50 is 4.33 µg/mL. Also, the “inhibition (INH)” value in experiment [2] worked out at 95.75%.

For the compound `CC/C(=C(\c1ccccc1)c1ccc(OCCN(C)C)cc1)c1ccccc1` [TAMOXIFEN], in experiment [2], the “inhibition (INH)” value worked out at 98%.

The record behind these values is ChEMBL document CHEMBL4138096, “Design, synthesis, molecular docking and cytotoxic evaluation of novel 2-furybenzimidazoles as VEGFR-2 inhibitors” (Eur J Med Chem, 2017).
